Assay results pooled from the literature.
Protocols differ between the studies behind these lines.
Read-out: binding
CREBBP bromodomain: CREB-binding protein, bromodomain (CREBBP, Homo sapiens, UniProt Q92793)
tspO A138F: tspO (Cereibacter sphaeroides, UniProt Q9RFC8, A138F)
PIK3CG: Phosphatidylinositol 4,5-bisphosphate 3-kinase catalytic subunit gamma isoform (PIK3CG, Homo sapiens, UniProt P48736)

| SMILES | target | technique | Kd |
| --- | --- | --- | --- |
| Cn1nnc2ccc(NC(=O)c3cccc(C(=O)O)c3)cc21 | CREBBP bromodomain | competition with immobilised ligand | 17 µM |
| C=CC1=C(C)c2cc3[nH]c(cc4nc(cc5[nH]c(cc1n2)c(C)c5CCC(=O)O)C(CCC(=O)O)=C4C)c(C)c3C=C | tspO A138F | fluorescence | 0.7 µM |
| Nc1nc2c(ncn2[C@@H]2O[C@H](COP(=O)(O)OP(=O)(O)O)[C@@H](OP(=O)(O)OP(=O)(O)O)[C@H]2O)c(=O)[nH]1 | Dihydrofolate synthase/folylpolyglutamate synthase (Escherichia coli, UniProt P08192) | ITC | 130 µM |
| CCCc1cc(N=Nc2cc(S(=O)(=O)O)c(C)cc2C)ccc1O | CREBBP bromodomain | fluorescence | 97 µM |
| CC(C)=CCc1c(O)ccc(C(=O)/C=C/c2ccc(O)cc2)c1O | Dihydroorotate dehydrogenase (quinone), mitochondrial (DHODH, Homo sapiens, UniProt Q02127) | ITC | 1.33 µM |
| C=CC1=C(C)C2=Cc3c(C=C)c(C)c4[n]3[Fe]([Cl])[n]3c(c(C)c(CCC(=O)O)c3=CC3=NC(=C4)C(C)=C3CCC(=O)O)=CC1=N2 | tspO A138F | fluorescence | 0.7 µM |
| CCC(=O)N1CCC(C(=O)NCC(=O)N2CCN(c3nc(-c4cnc(N)nc4C(F)F)nc(N4CCOCC4)n3)CC2)CC1 | PIK3CG | competition with immobilised ligand | 0.0013 µM |
| CC1=C(/C=C/C(C)=C/C=C/C(C)=C/C=O)C(C)(C)CCC1 | Cellular retinoic acid-binding protein 2 (CRABP2, Homo sapiens, UniProt P29373, L122E/R112E/R133K) | fluorescence | 0.894 µM |
| Cc1cc2c(NC(=O)c3cccc(C(=O)O)c3)cccc2nn1 | CREBBP bromodomain | competition with immobilised ligand | 1.1 µM |
| C=CC(=O)N1CCC(C(=O)N(C)CC(=O)N2CCN(c3nc(-c4cnc(N)nc4C(F)F)nc(N4CCOCC4)n3)CC2)CC1 | PIK3CG | competition with immobilised ligand | 0.0094 µM |
| CO[C@H]1[C@H](O)[C@@H](CO)OC(O)[C@@H]1O (some centres unmarked) | Nucleolar RNA helicase 2 (Homo sapiens, UniProt Q9NR30) | MST | 3.98 µM |
